In ChEMBL document CHEMBL4382264, “Melanogenesis-Inhibitory and Cytotoxic Activities of Triterpene Glycoside Constituents from the Bark of Albizia procera” (J Nat Prod, 2018):
Active and inactive are the calls of the source. No cut-off for these calls is given here.

Tests used:
[1] = Cytotoxicity against non-stimulated mouse B16F10 cells assessed as cell viability at 100 uM relative to control; assay type: cell-based, B16-F10; conditions: read-out: Activity
In short: (§1)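 B16 melanoma cells tested for viability at 10 or 100 μM. Absorbance read at 570 nm (test) minus 630 nm (reference). Expressed as % of DMSO control (DMSO 2 μL·mL−1). Mean ± SD, n = 3.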

B16-F10 [2] = experiment: Selectivity index, ratio of compound effect for cytotoxicity against non-stimulated mouse B16F10 cells assessed as cell viability at 10 uM to compound effect for inhibition of alpha-MSH-stimulated melanogenesis in mouse B16F10 cells assessed as melanin content at 10 uM
[3] = Selectivity index, ratio of IC50 for human […] cells to IC50 for human A549 cells
In short: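 Selectivity index equals the IC50 against WI38 normal cells divided by the IC50 against A549 cells.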

SK-BR-3 = experiment: Cytotoxicity against human SKBR3 cells assessed as reduction in cell viability after 48 hrs by MTT assay; assay type: functional, cell-based; conditions: SK-BR-3, 48 h
In short: (§2)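 Cells exposed to compounds from 1 × 10−4 to 1 × 10−6 M for 48 h. Viability read by MTT. IC50 derived from five concentrations, each run in triplicate.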

HL-60 [4] = experiment: Cytotoxicity against human HL60 cells assessed as reduction in cell viability after 48 hrs by MTT assay; assay type: functional, cell-based; conditions: HL-60, 48 h; in short: as §2
WI-38 = experiment: Cytotoxicity against human WI38 cells assessed as reduction in cell viability after 48 hrs by MTT assay; assay type: cell-based; conditions: WI-38, 48 h; in short: as §2
A549 = experiment: Cytotoxicity against human A549 cells assessed as reduction in cell viability after 48 hrs by MTT assay; assay type: functional, cell-based; conditions: A549, 48 h; in short: as §2
B16-F10 [5] = experiment: Inhibition of alpha-MSH-stimulated melanogenesis in mouse B16F10 cells assessed as melanin content at 10 uM measured after 48 hrs relative to control; assay type: functional; set-up: scale not given: the % may be the effect or the level left
In short: (§3)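 B16F10 cells treated with test sample plus 0.10 μM α-MSH for 48 h. Melanin solubilized in 2 N NaOH–10% DMSO and read at 405 nm. Expressed as % of DMSO-treated cells (DMSO 2 μL·mL−1). Mean ± SD, n = 3.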

[6] = Cytotoxicity against non-stimulated mouse B16F10 cells assessed as cell viability at 10 uM relative to control; assay type: cell-based, B16-F10; conditions: read-out: Activity; in short: as §1
B16-F10 [7] = experiment: Selectivity index, ratio of compound effect for cytotoxicity against non-stimulated mouse B16F10 cells assessed as cell viability at 100 uM to compound effect for inhibition of alpha-MSH-stimulated melanogenesis in mouse B16F10 cells assessed as melanin content at 100 uM
B16-F10 [8] = experiment: Inhibition of alpha-MSH-stimulated melanogenesis in mouse B16F10 cells assessed as melanin content at 100 uM measured after 48 hrs relative to control; assay type: functional; set-up: scale not given: the % may be the effect or the level left; in short: as §3
AZ-521 cell line = experiment: Cytotoxicity against human AZ-521 cells assessed as reduction in cell viability after 48 hrs by MTT assay; assay type: functional, cell-based; conditions: AZ-521, 48 h; in short: as §2
HL-60 [9] = experiment: Induction of apoptosis in human HL60 cells assessed as early apoptotic cells at 3 uM after 48 hrs by Annexin V-FITC/propidium iodide staining based flow cytometry (reference value: 0.8%); assay type: functional
In short: (§4)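 HL60 cells cultured with 3.0 μM for 0, 24 and 48 h. Cells stained with annexin V-FITC and propidium iodide and analyzed by flow cytometry for early and late apoptotic fractions. Mean of three experiments, compared against an untreated negative control.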

HL-60 [10] = experiment: Induction of apoptosis in human HL60 cells assessed as late apoptotic cells at 3 uM after 24 hrs by Annexin V-FITC/propidium iodide staining based flow cytometry (reference value: 3%); assay type: functional; in short: as §4
HL-60 [11] = experiment: Induction of apoptosis in human HL60 cells assessed as increase in cleaved caspase-8 expression at 3 uM after 24 to 48 hrs by Western blot analysis; assay type: functional, cell-based
In short: (§5)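 HL60 cells treated with 3.0 μM for 24 and 48 h, then lysed in RIPA buffer. Total protein cleared by centrifugation and quantified by BCA. Procaspase and cleaved caspase-3, -8 and -9 levels assessed by Western blot.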

HL-60 [12] = experiment: Induction of apoptosis in human HL60 cells assessed as late apoptotic cells at 3 uM after 48 hrs by Annexin V-FITC/propidium iodide staining based flow cytometry (reference value: 1.9%); assay type: functional; in short: as §4
HL-60 [13] = experiment: Induction of apoptosis in human HL60 cells assessed as cell shrinkage at 0.3 to 3 uM after 24 hrs by Hoechst 33342 staining based fluorescence microscopic analysis; assay type: functional; conditions: 1 to 3 uM, in the assay text read “1 to 3 uM” for “0.3 to 3 uM”
In short: (§6)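 HL60 cells treated for 24 h, fixed in 4% paraformaldehyde, and nuclei stained with Hoechst 33342. Cell shrinkage, nuclear fragmentation and chromatin condensation scored by fluorescence microscopy.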

HL-60 [14] = experiment: Induction of apoptosis in human HL60 cells assessed as increase in cleaved caspase-3 expression at 3 uM after 24 to 48 hrs by Western blot analysis; assay type: functional, cell-based; in short: as §5
HL-60 [15] = experiment: Induction of apoptosis in human HL60 cells assessed as increase in cleaved caspase-9 expression at 3 uM after 24 to 48 hrs by Western blot analysis; assay type: functional, cell-based; in short: as §5
HL-60 [16] = experiment: Induction of apoptosis in human HL60 cells assessed as early apoptotic cells at 3 uM after 24 hrs by Annexin V-FITC/propidium iodide staining based flow cytometry (reference value: 2.4%); assay type: functional; in short: as §4
HL-60 [17] = experiment: Induction of apoptosis in human HL60 cells assessed as chromatin condensation at 1 to 3 uM after 24 hrs by Hoechst 33342 staining based fluorescence microscopic analysis; assay type: functional, cell-based; in short: as §6
HL-60 [18] = experiment: Induction of apoptosis in human HL60 cells assessed as fragmentation of nuclei at 1 to 3 uM after 24 hrs by Hoechst 33342 staining based fluorescence microscopic analysis; assay type: functional, cell-based; in short: as §6

Row | Structure (SMILES) | viability at 100 µM [1] [%] | Ratio (B16-F10 [2]) | Ratio IC50 [3] | IC50 (SK-BR-3) [nM] | IC50 (HL-60 [4]) [nM] | IC50 (WI-38) [nM] | IC50 (A549) [nM] | Activity (B16-F10 [5]) [%] | viability at 10 µM [6] [%] | Ratio (B16-F10 [7]) | Activity (B16-F10 [8]) [%] | IC50 (AZ-521 cell line) [nM] | other results
1 | C=C[C@@](C)(O)CC/C=C(\C)C(=O)O[C@H]1[C@H](O)[C@@H](O)[C@H](O[C@](C)(C=C)CCCC(C)C(=O)O[C@H]2C[C@]3(C(=O)O[C@@H]4O[C@H](CO)[C@@H](O)[C@H](O)[C@H]4O[C@@H]4O[C@@H](C)[C@H](O[C@@H]5O[C@@H](CO)[C@H](O)[C@H]5O)[C@@H](O[C@@H]5O[C@H](CO)[C@@H](O)[C@H](O)[C@H]5O)[C@H]4O)[C@H](O)C[C@]4(C)C(=CC[C@@H]5[C@@]6(C)CC[C@H](O[C@@H]7O[C@H](CO[C@@H]8OC[C@H](O)[C@H](O)[C@H]8O[C@@H]8OC[C@@H](O)[C@H](O)[C@H]8O)[C@@H](O)[C@H](O)[C@H]7O)C(C)(C)[C@@H]6CC[C@]54C)[C@@H]3CC2(C)C)O[C@@H]1C (stereo partly specified) | 104 | 0.81 | 8.2 | 800 | 900 | 8300 | 1000 | 86.2 | 107 | 0.77 | 80 | 1200 | –
2 | C=C[C@@](C)(O)CC/C=C(\C)C(=O)O[C@H]1[C@H](O)[C@@H](O)[C@H](O[C@](C)(C=C)CCCC(C)C(=O)O[C@H]2C[C@]3(C(=O)O[C@@H]4O[C@H](CO)[C@@H](O)[C@H](O)[C@H]4O[C@@H]4O[C@@H](C)[C@H](O[C@@H]5O[C@@H](CO)[C@H](O)[C@H]5O)[C@@H](O[C@@H]5O[C@H](CO)[C@@H](O)[C@H](O)[C@H]5O)[C@H]4O)CC[C@]4(C)C(=CC[C@@H]5[C@@]6(C)CC[C@H](O[C@@H]7O[C@H](CO[C@@H]8O[C@H](C)[C@H](O)[C@H](O)[C@H]8O[C@@H]8OC[C@@H](O)[C@H](O)[C@H]8O)[C@@H](O)[C@H](O)[C@H]7O[C@@H]7O[C@H](CO)[C@@H](O)[C@H](O)[C@H]7O)C(C)(C)[C@@H]6CC[C@]54C)[C@@H]3CC2(C)C)O[C@@H]1C (stereo partly specified) | 104 | 0.79 | 2.7 | 2600 | 600 | 4800 | 1800 | 86.5 | 110 | 0.77 | 79.6 | 600 | –
3 | C=C[C@@](C)(O)CC/C=C(\C)C(=O)O[C@H]1[C@H](O)[C@@H](O)[C@H](O[C@](C)(C=C)CCCC(C)C(=O)O[C@H]2C[C@]3(C(=O)O[C@@H]4O[C@H](CO)[C@@H](O)[C@H](O)[C@H]4O[C@@H]4O[C@@H](C)[C@H](O[C@@H]5O[C@@H](CO)[C@H](O)[C@H]5O)[C@@H](O[C@@H]5O[C@H](CO)[C@@H](O)[C@H](O)[C@H]5O)[C@H]4O)CC[C@]4(C)C(=CC[C@@H]5[C@@]6(C)CC[C@H](O[C@@H]7O[C@H](CO[C@@H]8O[C@H](C)[C@H](O)[C@H](O)[C@H]8O[C@@H]8OC[C@@H](O)[C@H](O)[C@H]8O)[C@@H](O)[C@H](O)[C@H]7O)C(C)(C)[C@@H]6CC[C@]54C)[C@@H]3CC2(C)C)O[C@@H]1C (stereo partly specified) | 102 | 0.69 | 1.8 | 400 | 900 | 2500 | 1300 | 74.3 | 107 | 0.42 | 42.5 | 1700 | –
4 | OC[C@H]1O[C@@H](Oc2ccc(O)cc2)[C@H](O)[C@@H](O)[C@@H]1O [ARBUTIN] | 101 | 0.91 | – | – | – | – | – | 92.7 | 102 | 0.81 | 81.5 | – | –
5 | C=C[C@@](C)(O)CC/C=C(\C)C(=O)O[C@H]1[C@H](O)[C@@H](O)[C@H](O[C@](C)(C=C)CCCC(C)C(=O)O[C@H]2C[C@]3(C(=O)O[C@@H]4O[C@H](CO)[C@@H](O)[C@H](O)[C@H]4O[C@@H]4O[C@@H](C)[C@H](O[C@@H]5O[C@@H](CO)[C@H](O)[C@H]5O)[C@@H](O[C@@H]5O[C@H](CO)[C@@H](O)[C@H](O)[C@H]5O)[C@H]4O)[C@H](O)C[C@]4(C)C(=CC[C@@H]5[C@@]6(C)CC[C@H](O[C@@H]7O[C@H](CO[C@@H]8OC[C@H](O)[C@H](O)[C@H]8O[C@@H]8OC[C@@H](O)[C@H](O)[C@H]8O)[C@@H](O)[C@H](O)[C@H]7O[C@@H]7O[C@H](CO)[C@@H](O)[C@H](O)[C@H]7O)C(C)(C)[C@@H]6CC[C@]54C)[C@@H]3CC2(C)C)O[C@@H]1C (stereo partly specified) | 100 | 0.78 | 16.9 | 1300 | 300 | 5100 | 300 | 80.9 | 103 | 0.51 | 50.7 | 500 | Activity (HL-60 [9]): 38.2%; Activity (HL-60 [10]): 22.7%; Activity (HL-60 [11]): Active; Activity (HL-60 [12]): 42.2%; Activity (HL-60 [13]): Active; Activity (HL-60 [14]): Active; Activity (HL-60 [15]): Active; Activity (HL-60 [16]): 19%; Activity (HL-60 [17]): Active; Activity (HL-60 [18]): Active
6 | C=C[C@@](C)(O)CC/C=C(\C)C(=O)O[C@H]1[C@H](O)[C@@H](O)[C@H](O[C@](C)(C=C)CCCC(C)C(=O)O[C@H]2C[C@]3(C(=O)O[C@@H]4O[C@H](CO)[C@@H](O)[C@H](O)[C@H]4O[C@@H]4O[C@@H](C)[C@H](O[C@@H]5O[C@@H](CO)[C@H](O)[C@H]5O)[C@@H](O[C@@H]5O[C@H](CO)[C@@H](O)[C@H](O)[C@H]5O)[C@H]4O)CC[C@]4(C)C(=CC[C@@H]5[C@@]6(C)CC[C@H](O[C@@H]7O[C@H](CO[C@@H]8OC[C@H](O)[C@H](O)[C@H]8O[C@@H]8OC[C@@H](O)[C@H](O)[C@H]8O)[C@@H](O)[C@H](O)[C@H]7O[C@@H]7O[C@H](CO)[C@@H](O)[C@H](O)[C@H]7O)C(C)(C)[C@@H]6CC[C@]54C)[C@@H]3CC2(C)C)O[C@@H]1C (stereo partly specified) | 102 | 0.81 | 3.4 | 1100 | 500 | 2200 | 660 | 89.2 | 110 | 0.74 | 75.2 | 400 | –
